Consider twelve compounds from ChEMBL document CHEMBL4196148, “Antibacterial Prenylated Isoflavonoids from the Stems of Millettia extensa” (2018).

What is called MIC is the least concentration at which growth counts as inhibited. The low end stands for inhibition by little substance, the high end for a need for much substance.

The subject of one assay is Pseudomonas aeruginosa. Briefly: Antibacterial activity against Pseudomonas aeruginosa TISTR 292 by 2-fold serial dilution method. The assay is classed as functional. The essentials:
(§1)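 MICs determined following Clinical and Laboratory Standards Institute recommendations, reported in μg/mL.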

The test system of assay [1] is Staphylococcus epidermidis. Briefly: Antibacterial activity against Staphylococcus epidermidis ATCC 12228 at >128 ug/ml by 2-fold serial dilution method. The assay is classed as functional, organism-based. Put shortly: as §1
Assay [2] has as its system Staphylococcus aureus. Briefly: Antibacterial activity against Staphylococcus aureus TISTR 1466 at >128 ug/ml by 2-fold serial dilution method. The class given is functional, organism-based. The essentials: as §1
The test system of assay [3] is Bacillus subtilis. Briefly: Antibacterial activity against Bacillus subtilis TISTR 008 at >128 ug/ml by 2-fold serial dilution method. The note with it: Bacillus spizizenii. The assay is classed as functional, organism-based. The essentials: as §1
In another assay the test system is Salmonella typhimurium. Nature of the assay: Antibacterial activity against Salmonella typhimurium TISTR 781 by 2-fold serial dilution method. The class given is functional, Salmonella enterica subsp. enterica serovar Typhimurium. The essentials: as §1
The subject of assay [4] is Staphylococcus epidermidis. Briefly: Antibacterial activity against Staphylococcus epidermidis ATCC 12228 by 2-fold serial dilution method. The assay is classed as functional. The essentials:
as §1

Assay [5] concerns Staphylococcus aureus. Nature of the assay: Antibacterial activity against Staphylococcus aureus TISTR 1466 by 2-fold serial dilution method. The class given is functional. Put shortly:
as §1

In assay [6] the test system is Bacillus subtilis. Briefly: Antibacterial activity against Bacillus subtilis TISTR 008 by 2-fold serial dilution method. The class given is functional, Bacillus spizizenii. The essentials: as §1

In brackets after ≈: the same amount, converted by molar mass. Activity calls are given as the source filed them. No cut-off for these calls is given here.

As to `Oc1ccc2c(c1)OC[C@H]1c3cc4c(cc3O[C@@H]21)OCO4` [MAACKIAIN], the minimal inhibitory concentration (MIC) in the assay with Pseudomonas aeruginosa and in the assay with Salmonella typhimurium (Salmonella enterica) was 128 µg/mL (≈ 450 µM) each time. The outcome (in assay [1]; in the assay with Staphylococcus aureus [2]; in the assay with Bacillus subtilis [3]) was inactive.
For `C=C(C)[C@@H]1Cc2c(cc(O)c3c2O[C@H]2COc4cc(OC)c(OC)cc4[C@H]2C3=O)O1`, the MIC in the assay with Pseudomonas aeruginosa and against Salmonella typhimurium (Salmonella enterica) was 128 µg/mL (≈ 312 µM) each time. For the same compound, the result (in assay [1]; with Staphylococcus aureus [2]; with Bacillus subtilis [3]) was inactive.
Take `COc1cc(OC)c(-c2coc3cc4c(c(O)c3c2=O)C=CC(C)(C)O4)cc1OC`: the MIC in the assay with Pseudomonas aeruginosa and in the assay on Salmonella typhimurium (Salmonella enterica) was 128 µg/mL (≈ 312 µM) each time. The outcome (in assay [1]; in the assay with Staphylococcus aureus [2]; with Bacillus subtilis [3]) was inactive.
As for `CC(C)=CCc1c2c(c3occ(-c4ccc(O)cc4O)c(=O)c3c1O)C=CC(C)(C)O2`, the MIC is 128 µg/mL (≈ 304 µM) in the assay on Pseudomonas aeruginosa; 2 µg/mL (≈ 4.76 µM) in assay [4]; 2 µg/mL (≈ 4.76 µM) against Staphylococcus aureus [5]; 2 µg/mL (≈ 4.76 µM) with Bacillus subtilis [6]; 128 µg/mL (≈ 304 µM) in the assay on Salmonella typhimurium (Salmonella enterica).
Turning to `CN[C@H](CC(C)C)C(=O)N[C@H]1C(=O)N[C@@H](CC(N)=O)C(=O)N[C@H]2C(=O)N[C@H]3C(=O)N[C@H](C(=O)N[C@H](C(=O)O)c4cc(O)cc(O)c4-c4cc3ccc4O)[C@H](O)c3ccc(c(Cl)c3)Oc3cc2cc(c3O[C@@H]2O[C@H](CO)[C@@H](O)[C@H](O)[C@H]2O[C@H]2C[C@](C)(N)[C@H](O)[C@H](C)O2)Oc2ccc(cc2Cl)[C@H]1O` [VANCOMYCIN], the minimal inhibitory concentration (MIC) (in assay [4]; in the assay with Staphylococcus aureus [5]; in the assay on Bacillus subtilis [6]) was 0.25 µg/mL (≈ 0.173 µM) in each case.
On to `CC(C)=CCOc1ccc(-c2coc3cc4c(c(O)c3c2=O)C=CC(C)(C)O4)cc1`, for which the MIC in the assay with Pseudomonas aeruginosa and in the assay on Salmonella typhimurium (Salmonella enterica) was 128 µg/mL (≈ 316 µM) in each case. Also, the outcome (in assay [1]; in the assay on Staphylococcus aureus [2]; with Bacillus subtilis [3]) was inactive.
As for `CC(C)=CCc1c2c(c(O)c3c(=O)c(-c4ccc(O)cc4O)coc13)C=CC(C)(C)O2`, the minimum inhibitory concentration (MIC) was 128 µg/mL (≈ 304 µM) in the assay with Pseudomonas aeruginosa; 2 µg/mL (≈ 4.76 µM) in assay [4]; 2 µg/mL (≈ 4.76 µM) against Staphylococcus aureus [5]; 2 µg/mL (≈ 4.76 µM) against Bacillus subtilis [6]; 128 µg/mL (≈ 304 µM) with Salmonella typhimurium (Salmonella enterica).
Take GENTAMICIN: the MIC against Pseudomonas aeruginosa came out at 2 µg/mL; with Salmonella typhimurium (Salmonella enterica subsp. enterica serovar Typhimurium) it was 0.25 µg/mL.
Turning to `CC(C)=CCC1=C(O)c2c(occ(-c3ccc(O)cc3O)c2=O)C(CC=C(C)C)(CC=C(C)C)C1=O`, the MIC against Pseudomonas aeruginosa was 128 µg/mL (≈ 261 µM); in assay [4], 2 µg/mL (≈ 4.08 µM); against Staphylococcus aureus [5], 2 µg/mL (≈ 4.08 µM); against Bacillus subtilis [6] it was 2 µg/mL (≈ 4.08 µM); against Salmonella typhimurium (Salmonella enterica), 128 µg/mL (≈ 261 µM).
On to `CC(C)=CCc1c2c(c(O)c3c(=O)c(-c4ccc(O)c(O)c4)coc13)C=CC(C)(C)O2` [AURICULASIN], for which the minimum inhibitory concentration (MIC) with Pseudomonas aeruginosa is 128 µg/mL (≈ 304 µM); in assay [4], 4 µg/mL (≈ 9.51 µM); in the assay on Staphylococcus aureus [5], 4 µg/mL (≈ 9.51 µM); against Bacillus subtilis [6], 8 µg/mL (≈ 19 µM); with Salmonella typhimurium (Salmonella enterica) it was 128 µg/mL (≈ 304 µM).
Consider `CC(C)=CCOc1ccc(-c2coc3cc4c(c(O)c3c2=O)C=CC(C)(C)O4)c(O)c1`, for which the minimal inhibitory concentration (MIC) in the assay with Pseudomonas aeruginosa and in the assay with Salmonella typhimurium (Salmonella enterica) was 128 µg/mL (≈ 304 µM) in each case. Moreover, the result (in assay [1]; in the assay on Staphylococcus aureus [2]; in the assay with Bacillus subtilis [3]) was inactive.
As for `CC(C)=CCc1c2c(c(O)c3c(=O)c(-c4ccc(O)cc4)coc13)C=CC(C)(C)O2` [WARANGALONE], the MIC against Pseudomonas aeruginosa was 128 µg/mL (≈ 316 µM); in assay [4], 4 µg/mL (≈ 9.89 µM); in the assay on Staphylococcus aureus [5], 2 µg/mL (≈ 4.94 µM); against Bacillus subtilis [6], 2 µg/mL (≈ 4.94 µM); in the assay with Salmonella typhimurium (Salmonella enterica) it was 128 µg/mL (≈ 316 µM).
